One compound from ChEMBL document CHEMBL3804769, “Antibacterial Diamines Targeting Bacterial Membranes” (J Med Chem, 2016) can be followed below.

SMILES strings stand for the structures. Activity calls are given as the source filed them. No cut-off for these calls is given here. A value given as a limit tells only on which side of the number the result lay.

Data set [1] in a line: Selectivity index, ratio of CC50 for human A549 cells to MIC99 for Escherichia coli ANS1. In outline:
(§1)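 CC50: HEK293T/17 or A549 cells seeded at 10⁴ per well in DMEM with 10% FBS at 37 °C, 5% CO2. After 24 h, wells PBS-washed and serially diluted compound applied for 48 h, with viability read by MTS and CC50 taken by nonlinear regression. MIC99 by CLSI broth microdilution, overnight at 37 °C without shaking, from three independent tests. SI = CC50/MIC99.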

Data set [2] concerns Staphylococcus aureus. The experiment in a line: Antibacterial activity against methicillin-resistant Staphylococcus aureus clinical isolate 10076B SPA type 2 after 24 hrs by microbroth dilution method. It counts as functional. In outline: (§2)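 MRSA isolates from ICU surfaces, stored at −80 °C and grown in Mueller-Hinton broth. Overnight cultures diluted and added to serially diluted compound at ~10⁵ CFU/mL, broth microdilution. Plates incubated 24 h at 37 °C, growth read as absorbance at 620 nm. MIC99 taken as the lowest concentration giving complete growth inhibition.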

A short description of data set [3]: Selectivity index, ratio of CC50 for HEK293T/17 cells to MIC99 for Staphylococcus aureus RN4220 ATCC 35556. The class given is toxicity, cell-based. The following applies: human, read-out: Selectivity Index. The gist of the method:
as §1

Data set [4] relates to Pseudomonas aeruginosa. The experiment in a line: Antibacterial activity against Pseudomonas aeruginosa PAO1 ATCC 47085 in early exponential-phase assessed as membrane damage at 2 times MIC99 after 15 mins by transmission electron microscopy. The class given is functional, organism-based. In outline: (§3)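 Cells grown in LB to early exponential phase (OD600 ~0.4). Exposed to 2× MIC99 for 15–60 min, washed twice in phosphate buffer, fixed in 2.5% glutaraldehyde, then imaged by transmission electron microscopy.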

For data set [5], the system named is Staphylococcus aureus. The experiment in a line: Potentiation of kanamycin-induced antibacterial activity against Staphylococcus aureus RN4220 ATCC 35556 assessed as reduction in kanamycin MIC99 at 0.5 times MIC99 after 24 hrs by checkerboard assay relative to control. It counts as functional. The gist of the method: (§4)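 Checkerboard assay: compound serially diluted along one axis of a 96-well plate and antibiotic along the other, in LB. Each well inoculated with 2 × 10⁴ CFU and incubated 24 h at 37 °C. ΣFIC = FIC A + FIC B, where each FIC is the combination MIC99 divided by the MIC99 of that drug alone.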

Data set [6] has as its system Staphylococcus aureus. The experiment in a line: Antibacterial activity against methicillin-resistant Staphylococcus aureus clinical isolate at MIC99 after 12 hrs by microbroth dilution method in presence of 10% fetal bovine serum. The class given is functional, organism-based. The gist of the method:
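Broth microdilution MIC99 run with 10% fetal bovine serum in the medium, after 12 h preincubation of compound with the serum. Plates incubated overnight at 37 °C without shaking. MIC99 taken as the lowest concentration giving complete growth inhibition.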
On the technique in general: Broth dilution looks for growth in wells or tubes with falling amounts of substance.

For data set [7], the system named is Staphylococcus aureus. The experiment in a line: Bactericidal activity against Staphylococcus aureus RN4220 ATCC 35556 in exponential-phase assessed as reduction in bacterial burden at 4 times MIC99 after 2 to 6 hrs by time-kill assay. It counts as functional, organism-based. The gist of the method: (§5)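 Overnight cultures washed and resuspended in PBS, then diluted 100-fold into LB (exponential-phase model) or into 1% PBS (stationary-phase model). Test agent added at 4× MIC99. Incubated at 37 °C with shaking at 200 rpm. CFU counted on LB agar at 0, 2, 4 and 6 h.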

The subject of data set [8] is Staphylococcus aureus. Briefly: Antibacterial activity against Staphylococcus aureus RN4220 ATCC 35556 at 0.5 times MIC99 after 24 hrs by checkerboard assay in presence of norfloxacin. The class given is functional. The gist of the method: as §4
Data set [9] has as its system Pseudomonas aeruginosa. The experiment in a line: Bactericidal activity against Pseudomonas aeruginosa PAO1 ATCC 47085 assessed as reduction in bacterial burden at 0.5 times MIC99 after 3 to 24 hrs by time kill assay in presence of 0.5 times MIC99 of kanamycin relative to control. It counts as functional, organism-based. The gist of the method:
(§6)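 Combination time-kill in LB at 1 × 10⁶ CFU/mL starting inoculum. Arms were compound or kanamycin alone at 1× and 0.5× MIC99, and the two combined at 0.5× MIC99 each. Incubated at 37 °C with shaking at 300 rpm. Viable counts taken by dilution and plating on LB agar at 0, 3, 6 and 24 h.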

Data set [10] concerns Staphylococcus aureus. The experiment in a line: Antibacterial activity against Staphylococcus aureus RN4220 ATCC 35556 at 0.5 times MIC99 after 24 hrs by checkerboard assay in presence of kanamycin. The class given is functional. In outline: as §4
In data set [11] the test system is Caenorhabditis elegans. Briefly: Toxicity in adult L4/juvenile L1 stages of Caenorhabditis elegans N2 assessed as effect on egg production at 64 ug/ml incubated for 96 hrs measured every 12 hrs. The class given is organism-based. Particulars: in vivo. The gist of the method:
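C. elegans N2 maintained on NGM agar at 22 °C. Compound mixed into molten NGM agar at 64 μg/mL. L4 adults, L1 juveniles and synchronized eggs transferred onto test plates and kept 96 h at 22 °C. Checked every 12 h for death, development and egg production. Gentamicin and […] as controls.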

Data set [12] concerns Pseudomonas aeruginosa. The experiment in a line: Bactericidal activity against Pseudomonas aeruginosa PAO1 ATCC 47085 in stationary-phase assessed as reduction in bacterial burden at 4 times MIC99 after 4 hrs by time-kill assay. The class given is functional, organism-based. The gist of the method: as §5
Data set [13] is described as follows: Selectivity index, ratio of CC50 for human A549 cells to MIC99 for methicillin-resistant Staphylococcus aureus clinical isolate.
Data set [14] deals with Staphylococcus aureus. The experiment in a line: Antibacterial activity against methicillin-resistant Staphylococcus aureus clinical isolate 20467BA SPA type 59 after 24 hrs by microbroth dilution method. The class given is functional. The gist of the method: as §2
In data set [15] the test system is Caenorhabditis elegans. Briefly: Toxicity in adult L4/juvenile L1 stages of Caenorhabditis elegans N2 assessed as effect on locomotion at 64 ug/ml incubated for 96 hrs measured every 12 hrs. The class given is organism-based. The following applies: in vivo.
Data set [16] has as its system Staphylococcus aureus. The experiment in a line: Bactericidal activity against Staphylococcus aureus RN4220 ATCC 35556 assessed as reduction in bacterial burden at 4 times MIC99. It counts as functional.
Data set [17] deals with Pseudomonas aeruginosa. Briefly: Antibacterial activity against Pseudomonas aeruginosa PAO1 ATCC 47085 in exponential-phase assessed as cytoplasmic membrane depolarization at 1 to 4 times MIC99 by fluorescent probe DiSC3-5 based fluorophotometric analysis. The class given is functional, organism-based. In outline: (§7)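 Log-phase cells (OD600 ~0.7) washed and resuspended to OD600 0.05 in 5 mM HEPES pH 7.2 with 5 mM glucose and 100 mM KCl. Loaded with 0.4 μM DiSC3-5 in the dark until fluorescence fell stably by about 90%. Compound added at 4× or 1× MIC99 and fluorescence recorded continuously at 25 °C (ex 622/em 670 nm). 2,4-Dinitrophenol as positive control. Three independent experiments.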

Data set [18] has as its system Staphylococcus aureus. Briefly: Antibacterial activity against Staphylococcus aureus RN4220 ATCC 35556 in exponential-phase assessed as cytoplasmic membrane depolarization at 1 to 4 times MIC99 by fluorescent probe DiSC3-5 based fluorophotometric analysis. The class given is functional, organism-based. The gist of the method: as §7
Data set [19] concerns Staphylococcus aureus. Briefly: Bactericidal activity against Staphylococcus aureus RN4220 ATCC 35556 assessed as reduction in bacterial burden at 0.5 times MIC99 after 3 to 24 hrs by time kill assay in presence of 0.5 times MIC99 of kanamycin relative to control. It counts as functional. In outline: as §6
Data set [20] deals with Staphylococcus aureus. Briefly: Antibacterial activity against methicillin-resistant Staphylococcus aureus clinical isolate 30253CA SPA type 7 after 24 hrs by microbroth dilution method. The class given is functional. The gist of the method:
as §2

A short description of data set [21]: Selectivity index, ratio of CC50 for human A549 cells to MIC99 for Staphylococcus aureus RN4220 ATCC 35556. The class given is toxicity, cell-based. The following applies: read-out: Selectivity Index. The gist of the method: as §1
Data set [22] deals with Staphylococcus aureus. Briefly: Antibacterial activity against Staphylococcus aureus RN4220 ATCC 35556 in early exponential-phase assessed as numerous spherical double layered mesosome like structures at 2 times MIC99 after 30 to 60 mins by transmission electron microscopy. The class given is functional, organism-based. The gist of the method: as §3

The MIC99 is the lowest concentration that inhibits either 99% of growth or 99% of the strains tested, depending on the study. Low readings indicate greater potency, high ones weaker potency.

Turning to `Cl.Cl.S=C(NCCCNCCCCCNCCCNC(=S)NCC(c1ccccc1)c1ccccc1)NCC(c1ccccc1)c1ccccc1`, the “Selectivity Index” value came to 32 in data set [1] and 64 in [13]. The MIC99 against Staphylococcus aureus [2], in the data set on Staphylococcus aureus [14] and with Staphylococcus aureus [20] was 1 µg/mL each time. The figures for the selectivity ratio in data set [3] and in data set [21] were 16 and 32, respectively. For the same compound, the result with Pseudomonas aeruginosa [4], in the data set with Staphylococcus aureus [6], with Staphylococcus aureus [7], in the data set with Pseudomonas aeruginosa [9], in the data set with Pseudomonas aeruginosa [12] and in the data set on Pseudomonas aeruginosa [17] was Active. The result in the data set with Staphylococcus aureus [18] and with Staphylococcus aureus [22] was Active. In addition, the “fold change (FC)” value in the data set with Staphylococcus aureus [5] was 8. In addition, the “fractional inhibitory concentration index (FICI)” value was found to be 0.75 with Staphylococcus aureus [8] and 0.25 in the data set on Staphylococcus aureus [10]. The Activity result was “Non-toxic” in the data set with Caenorhabditis elegans [11], “Non-toxic” in the data set on Caenorhabditis elegans [15], greater than 2 deltalog10CFU/ml with Staphylococcus aureus [16] and greater than 2 deltalog10CFU/ml in the data set on Staphylococcus aureus [19].
